Laboratory results taken from ChEMBL document CHEMBL1165950, “Design and synthesis of new potent anticancer pyrazoles with high FLT3 kinase inhibitory selectivity” (Bioorg Med Chem, 2010).

Key:
Format in all cases: functional
SN12C = assay: Cytotoxicity against human SN12C cells assessed as cell growth at 10 uM; settings: read-out: Activity
Procedure, shortened: (§1)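 NCI-60 screen: cells grown in RPMI 1640 with 5% FBS and 2 mM L-glutamine, plated at 5000–40,000 cells/well according to doubling time, and preincubated 24 h at 37 °C, 5% CO2. The single 10 µM dose (DMSO stock) was added, then incubated 48 h. Cells were TCA-fixed and stained with 0.4% SRB, read at 515 nm, and growth % calculated against time-zero and control plates.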

OVCAR-4 = assay: Cytotoxicity against human OVCAR4 cells assessed as cell growth at 10 uM; settings: read-out: Activity; procedure, shortened: as §1
COLO 205 = assay: Cytotoxicity against human COLO205 cells assessed as cell growth at 10 uM; settings: read-out: Activity
Procedure, shortened: (§2)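 Single-dose NCI-60 screen at 10 µM. Cells were grown in RPMI 1640 with 5% FBS and 2 mM L-glutamine, then treated for 48 h at 37 °C. Protein was measured by SRB staining with absorbance at 515 nm. Percentage growth was recorded, and inhibition percentage was calculated as 100 minus growth percentage.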

NCI-H23 = assay: Cytotoxicity against human NCI-H23 cells assessed as cell growth at 10 uM; settings: read-out: Activity; procedure, shortened: as §1
DU-145 = assay: Cytotoxicity against human DU145 cells assessed as cell growth at 10 uM; settings: read-out: Activity; procedure, shortened: as §2
ACHN = assay: Cytotoxicity against human ACHN cells assessed as cell growth at 10 uM; settings: read-out: Activity; procedure, shortened: as §2
UO-31 = assay: Cytotoxicity against human UO31 cells assessed as cell growth at 10 uM; settings: read-out: Activity; procedure, shortened: as §1
NCI-H226 = assay: Cytotoxicity against human NCI-H226 cells assessed as cell growth at 10 uM; settings: read-out: Activity; procedure, shortened: as §1
SR = assay: Cytotoxicity against human SR cells assessed as cell growth at 10 uM; settings: read-out: Activity; procedure, shortened: as §1
[1] = Cytotoxicity against human […] cells assessed as cell growth at 10 uM; settings: read-out: Activity; procedure, shortened: as §1
RXF 393 = assay: Cytotoxicity against human RXF393 cells assessed as cell growth at 10 uM; settings: read-out: Activity; procedure, shortened: as §1
SNB-19 = assay: Cytotoxicity against human SNB19 cells assessed as cell growth at 10 uM; settings: read-out: Activity; procedure, shortened: as §1
LOX IMVI = assay: Cytotoxicity against human LOXIMVI cells assessed as cell growth at 10 uM; settings: read-out: Activity; procedure, shortened: as §1
CAKI-1 = assay: Cytotoxicity against human Caki1 cells assessed as cell growth at 10 uM; settings: read-out: Activity; procedure, shortened: as §2
SK-MEL-5 = assay: Cytotoxicity against human SK-MEL-5 cells assessed as cell growth at 10 uM; settings: read-out: Activity; procedure, shortened: as §1
UACC-257 = assay: Cytotoxicity against human UACC257 cells assessed as cell growth at 10 uM; settings: read-out: Activity; procedure, shortened: as §1
HCT-15 = assay: Cytotoxicity against human HCT15 cells assessed as cell growth at 10 uM; settings: read-out: Activity; procedure, shortened: as §2
M14 = assay: Cytotoxicity against human M14 cells assessed as cell growth at 10 uM; settings: read-out: Activity; procedure, shortened: as §1
MDA-MB-468 = assay: Cytotoxicity against human MDA-MB-468 cells assessed as cell growth at 10 uM; settings: read-out: Activity; procedure, shortened: as §1
SK-MEL-2 = assay: Cytotoxicity against human SK-MEL-2 cells assessed as cell growth at 10 uM; settings: read-out: Activity; procedure, shortened: as §1
U-251 = assay: Cytotoxicity against human U251 cells assessed as cell growth at 10 uM; settings: read-out: Activity; procedure, shortened: as §1
A549 = assay: Cytotoxicity against human A549 cells assessed as cell growth at 10 uM; settings: read-out: Activity; procedure, shortened: as §2
786-0 = assay: Cytotoxicity against human 786-0 cells assessed as cell growth at 10 uM; settings: read-out: Activity; procedure, shortened: as §2
SF-268 = assay: Cytotoxicity against human SF268 cells assessed as cell growth at 10 uM; settings: read-out: Activity; procedure, shortened: as §1
HL-60(TB) = assay: Cytotoxicity against human HL-60(TB) cells assessed as cell growth at 10 uM; settings: read-out: Activity
Procedure, shortened: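 NCI 60-cell panel screen at a single concentration of 10 µM. Cells are grown in RPMI 1640 with 5% FBS and 2 mM L-glutamine and read by SRB protein staining at 515 nm. Percent growth is measured relative to time-zero and untreated controls; inhibition % is 100 minus growth %.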

K562 = assay: Cytotoxicity against human K562 cells assessed as cell growth at 10 uM; settings: read-out: Activity; procedure, shortened: as §2
NCI-H460 = assay: Cytotoxicity against human NCI-H460 cells assessed as cell growth at 10 uM; settings: read-out: Activity; procedure, shortened: as §1
PC-3 = assay: Cytotoxicity against human PC3 cells assessed as cell growth at 10 uM; settings: read-out: Activity; procedure, shortened: as §1
Malme-3M = assay: Cytotoxicity against human MALME-3M cells assessed as cell growth at 10 uM; settings: read-out: Activity; procedure, shortened: as §1
SK-MEL-28 = assay: Cytotoxicity against human SK-MEL-28 cells assessed as cell growth at 10 uM; settings: read-out: Activity; procedure, shortened: as §1
TK-10 = assay: Cytotoxicity against human TK10 cells assessed as cell growth at 10 uM; settings: read-out: Activity; procedure, shortened: as §1
SNB-75 = assay: Cytotoxicity against human SNB75 cells assessed as cell growth at 10 uM; settings: read-out: Activity; procedure, shortened: as §1
HCC 2998 = assay: Cytotoxicity against human HCC2998 cells assessed as cell growth at 10 uM; settings: read-out: Activity; procedure, shortened: as §2
MDA-MB-435 = assay: Cytotoxicity against human MDA-MB-435 cells assessed as cell growth at 10 uM; settings: read-out: Activity; procedure, shortened: as §1
MDA-MB-231 = assay: Cytotoxicity against human MDA-MB-231 cells assessed as cell growth at 10 uM; settings: read-out: Activity; procedure, shortened: as §1
A498 = assay: Cytotoxicity against human A498 cells assessed as cell growth at 10 uM; settings: read-out: Activity; procedure, shortened: as §2
SF-295 = assay: Cytotoxicity against human SF295 cells assessed as cell growth at 10 uM; settings: read-out: Activity; procedure, shortened: as §1
OVCAR-3 = assay: Cytotoxicity against human OVCAR-3 cells assessed as cell growth at 10 uM; settings: read-out: Activity; procedure, shortened: as §1
[2] = Cytotoxicity against human Hs 578T cells assessed as cell growth at 10 uM; settings: read-out: Activity; procedure, shortened: as §2
BT-549 = assay: Cytotoxicity against human BT549 cells assessed as cell growth at 10 uM; settings: read-out: Activity; procedure, shortened: as §2
[3] = Growth inhibition of human NCI60 cells at 10 uM after 48 hrs by sulforhodamine B assay relative to control; settings: NCI60, 48 h, read-out: GI
Procedure, shortened: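 Single-dose NCI screen at 10 µM across the 60-line panel, 48 h exposure at 37 °C after a 24 h preincubation. Adherent cells were fixed with cold TCA and stained with 0.4% SRB, and absorbance was read at 515 nm. Inhibition % was taken as 100 minus growth %, and the mean across all lines was reported.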

T47D = assay: Cytotoxicity against human T47D cells assessed as cell growth at 10 uM; settings: read-out: Activity; procedure, shortened: as §1
HOP-62 = assay: Cytotoxicity against human HOP62 cells assessed as cell growth at 10 uM; settings: read-out: Activity; procedure, shortened: as §2
HOP-92 = assay: Cytotoxicity against human HOP92 cells assessed as cell growth at 10 uM; settings: read-out: Activity; procedure, shortened: as §2
NCI-H522 = assay: Cytotoxicity against human NCI-H522 cells assessed as cell growth at 10 uM; settings: read-out: Activity; procedure, shortened: as §1
OVCAR-5 = assay: Cytotoxicity against human OVCAR5 cells assessed as cell growth at 10 uM; settings: read-out: Activity; procedure, shortened: as §1
NCI/ADR-RES = assay: Cytotoxicity against human NCI/ADR-RES cells assessed as cell growth at 10 uM; settings: read-out: Activity; procedure, shortened: as §1
MOLT-4 = assay: Cytotoxicity against human MOLT4 cells assessed as cell growth at 10 uM; settings: read-out: Activity; procedure, shortened: as §1
EKVX = assay: Cytotoxicity against human EKVX cells assessed as cell growth at 10 uM; settings: read-out: Activity; procedure, shortened: as §2
MCF7 = assay: Cytotoxicity against human MCF7 cells assessed as cell growth at 10 uM; settings: read-out: Activity; procedure, shortened: as §1
KM12 = assay: Cytotoxicity against human KM12 cells assessed as cell growth at 10 uM; settings: read-out: Activity; procedure, shortened: as §1
IGROV-1 = assay: Cytotoxicity against human IGROV1 cells assessed as cell growth at 10 uM; settings: read-out: Activity; procedure, shortened: as §2
NCI-H322M = assay: Cytotoxicity against human NCI-H322M cells assessed as cell growth at 10 uM; settings: read-out: Activity; procedure, shortened: as §1
UACC-62 = assay: Cytotoxicity against human UACC62 cells assessed as cell growth at 10 uM; settings: read-out: Activity; procedure, shortened: as §1
HCT-116 = assay: Cytotoxicity against human HCT116 cells assessed as cell growth at 10 uM; settings: read-out: Activity; procedure, shortened: as §2
CCRF-CEM = assay: Cytotoxicity against human CCRF-CEM cells assessed as cell growth at 10 uM; settings: read-out: Activity; procedure, shortened: as §2
SW-620 = assay: Cytotoxicity against human SW620 cells assessed as cell growth at 10 uM; settings: read-out: Activity; procedure, shortened: as §1
OVCAR-8 = assay: Cytotoxicity against human OVCAR8 cells assessed as cell growth at 10 uM; settings: read-out: Activity; procedure, shortened: as §1
SF-539 = assay: Cytotoxicity against human SF539 cells assessed as cell growth at 10 uM; settings: read-out: Activity; procedure, shortened: as §1
HT-29 = assay: Cytotoxicity against human HT-29 cells assessed as cell growth at 10 uM; settings: read-out: Activity; procedure, shortened: as §2
SK-OV-3 = assay: Cytotoxicity against human SKOV3 cells assessed as cell growth at 10 uM; settings: read-out: Activity; procedure, shortened: as §1

Molecule `COc1cc(C)cc(-c2nn(CC#N)cc2-c2ccnc(-c3ccc(C#N)cc3)c2)c1` has a growth at 10 µM (SN12C) of 85.1%, a growth at 10 µM (OVCAR-4) of 76.2% and a growth at 10 µM (COLO 205) of 95.8%. The growth at 10 µM (NCI-H23) was 83.1%, the growth at 10 µM (DU-145) was 109% and the growth at 10 µM (ACHN) was 81.4%. The growth at 10 µM (UO-31) was 64.2%, the growth at 10 µM (NCI-H226) was 78.8% and the growth at 10 µM (SR) was 106%. It also gave a growth at 10 µM [1] of 89.7%, a growth at 10 µM (RXF 393) of 76.5% and a growth at 10 µM (SNB-19) of 79.1%. For the same molecule, the growth at 10 µM (LOX IMVI) was 80.7%, the growth at 10 µM (CAKI-1) was 82.2% and the growth at 10 µM (SK-MEL-5) was 63.4%. The growth at 10 µM (UACC-257) was 89.8%, the growth at 10 µM (HCT-15) was 75.9% and the growth at 10 µM (M14) was 104%. For the same molecule, the growth at 10 µM (MDA-MB-468) was 42.9%, the growth at 10 µM (SK-MEL-2) was 89.9% and the growth at 10 µM (U-251) was 91.2%. The growth at 10 µM (A549) was 83.6%, the growth at 10 µM (786-0) was 96.5% and the growth at 10 µM (SF-268) was 106%. It also gave a growth at 10 µM (HL-60(TB)) of 93.6%, a growth at 10 µM (K562) of 82% and a growth at 10 µM (NCI-H460) of 104%. The growth at 10 µM (PC-3) was 85.9%, the growth at 10 µM (Malme-3M) was 111% and the growth at 10 µM (SK-MEL-28) was 104%. For the same molecule, the growth at 10 µM (TK-10) was 84.7%, the growth at 10 µM (SNB-75) was 57.4% and the growth at 10 µM (HCC 2998) was 89.3%. For the same molecule, the growth at 10 µM (MDA-MB-435) was 102%, the growth at 10 µM (MDA-MB-231) was 80.8% and the growth at 10 µM (A498) was 82.2%. For the same molecule, the growth at 10 µM (SF-295) was 102%, the growth at 10 µM (OVCAR-3) was 102% and the growth at 10 µM [2] was 93.4%. For the same molecule, the growth at 10 µM (BT-549) was 99.3%, the inhibition of growth at 10 µM [3] was 14.4% and the growth at 10 µM (T47D) was 37.6%. It also gave a growth at 10 µM (HOP-62) of 96.5%, a growth at 10 µM (HOP-92) of 75.3% and a growth at 10 µM (NCI-H522) of 70.4%. The growth at 10 µM (OVCAR-5) was 97.9%, the growth at 10 µM (NCI/ADR-RES) was 76.8% and the growth at 10 µM (MOLT-4) was 71.8%. For the same molecule, the growth at 10 µM (EKVX) was 92%, the growth at 10 µM (MCF7) was 43.3% and the growth at 10 µM (KM12) was 102%. The growth at 10 µM (IGROV-1) was 90.9%, the growth at 10 µM (NCI-H322M) was 91.3% and the growth at 10 µM (UACC-62) was 59.4%. The growth at 10 µM (HCT-116) was 80.3%, the growth at 10 µM (CCRF-CEM) was 85.6% and the growth at 10 µM (SW-620) was 101%. For the same molecule, the growth at 10 µM (OVCAR-8) was 84.2%, the growth at 10 µM (SF-539) was 89.1% and the growth at 10 µM (HT-29) was 85.2%. For the same molecule, the growth at 10 µM (SK-OV-3) was 90.3%.
